Test results published in PMC12079591 (ACS Omega, 2025).
Where two headings read alike, the source gives them in different places.

Tests used:
MDA-MB-231 = assay: Cell proliferation assay; type: cell-based, human
Method in brief: (§1)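 Mycoplasma-negative, STR-authenticated cells were seeded at 4000−6000/well and kept overnight at 37 °C, 5% CO2. Graded test compound concentrations or solvent control were added to triplicate wells. Adherent lines were read by SRB (OD 510 nm) and suspension lines by MTT (OD 570 nm). IC50 was obtained by nonlinear regression. Results are means ± SD (n ≥ 2).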

PC-3 = assay: Cell proliferation assay; type: cell-based, human
Method in brief: as §1

DOHH2 = assay: Cell proliferation assay; type: cell-based; details: read-out: IC50 DOHH2; diffuse large B cell lymphoma; mean ± SD (n ≥ 2)
Method in brief: as §1

H1975 = assay: Cell proliferation assay; type: cell-based; details: read-out: IC50 H1975; lung carcinoma; mean ± SD (n ≥ 2)
Method in brief: as §1

NUGC-3 = assay: Cell proliferation assay; type: cell-based; details: read-out: IC50 NUGC-3; gastric carcinoma; mean ± SD (n ≥ 2)
Method in brief: as §1

K562 = assay: Cell proliferation assay; type: cell-based; details: read-out: IC50 K562, mean ± SD (n ≥ 2)
Method in brief: as §1

A-431 = assay: Cell proliferation assay; type: cell-based; details: read-out: IC50 A-431; squamous cell carcinoma; mean ± SD (n ≥ 2)
Method in brief: as §1

HPAF-II = assay: Cell proliferation assay; type: cell-based; details: read-out: IC50 HPAF-II; pancreatic carcinoma; mean ± SD (n ≥ 2)
Method in brief: as §1

K562/ADR = assay: Cell proliferation assay, multidrug-resistant K562/ADR; type: cell-based; details: for RF (resistance factor): K562/ADR versus K562; for IC50: read-out: IC50 K562/ADR, multidrug-resistant subline, mean ± SD (n ≥ 2)
Method in brief: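 K562/ADR cells were derived from parental K562 by stepwise increases in ADR concentration. Proliferation was measured by the SRB (adherent) or MTT (suspension) method: 4000−6000 cells/well seeded overnight at 37 °C, 5% CO2, graded test compound in triplicate wells. IC50 was obtained by nonlinear regression. The resistance factor compares K562/ADR with parental K562. Results are means ± SD (n ≥ 2).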

SUDHL-4 = assay: Cell proliferation assay; type: cell-based; details: read-out: IC50 SUDHL-4; diffuse large B cell lymphoma; mean ± SD (n ≥ 2)
Method in brief: as §1

HCT116 = assay: Cell proliferation assay; type: cell-based; details: read-out: IC50 HCT116; colorectal carcinoma; mean ± SD (n ≥ 2)
Method in brief: as §1

[1] = system: cyclin A2, cyclin B1, and cyclin D1; assay: Western blot of cell cycle-related proteins; type: cell-based, human; details: MDA-MB-231 and PC-3 cells, 24 h, dose-dependent
Method in brief: (§2)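 MDA-MB-231 and PC-3 cells were seeded in 12-well plates overnight, then exposed to a concentration gradient of test compound. Cells were lysed in SDS sample buffer, and equal protein amounts were run on SDS-PAGE and transferred to PVDF. Membranes were probed with primary antibodies, then HRP-conjugated secondary antibodies, and detected by ECL chemiluminescence.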

MDR1 = assay: Western blot of MDR1 in K562/ADR; type: cell-based; details: 48 h, concentration-dependent
Method in brief: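 K562 and K562/ADR cells were seeded in 12-well plates overnight and treated with a concentration gradient of test compound for 48 h. Lysates in SDS sample buffer (equal protein) were separated by SDS-PAGE and transferred to PVDF. MDR1 was probed with primary and HRP-conjugated secondary antibodies and detected by ECL.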

[2] = system: P-AKT, P-STAT3, P-STAT5, P-P38; assay: Western blot of JAK/STAT5, PI3K/AKT and p38 MAPK pathways; type: cell-based, human; details: MDA-MB-231 and PC-3 cells, 24 h, concentration-dependent
Method in brief: as §2

MDA-MB-231 cells = assay: Cell cycle analysis by flow cytometry; type: cell-based, human; details: MDA-MB-231, 24 h treatment
Method in brief: (§3)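 Cells were seeded in 12-well plates overnight, then exposed to test compound for 24 h. Cells were trypsinized, washed in cold PBS and fixed overnight in 70% ethanol at −20 °C. After two PBS washes they were stained 30 min at 37 °C with 50 μg/mL propidium iodide plus 20 μg/mL RNase A. About 10,000 cells were acquired by flow cytometry. Results are means ± SD; two-tailed unpaired t test.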

MV-4-11 = assay: Cell proliferation assay; type: cell-based; details: read-out: IC50 MV-4-11; acute myeloid leukemia; mean ± SD (n ≥ 2)
Method in brief: as §1

PC-3 cells = assay: Cell cycle analysis by flow cytometry; type: cell-based, human; details: PC-3, 24 h treatment
Method in brief: as §3

NCI-H460 = assay: Cell proliferation assay; type: cell-based; details: read-out: IC50 NCI-H460; lung carcinoma; mean ± SD (n ≥ 2)
Method in brief: as §1

KATO III = assay: Cell proliferation assay; type: cell-based; details: read-out: IC50 KATO III; gastric carcinoma; mean ± SD (n ≥ 2)
Method in brief: as §1

[3] = Boron biodistribution of compound 1d by ICP-mass; type: in vivo, mice; details: 3 h postinjection
Method in brief: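 Mice bearing subcutaneous tumours got a single intraperitoneal injection of 2 mg test compound in saline/DMSO and were sacrificed at 3 h. Blood was taken by cardiac puncture, and major organs and tumour were harvested and weighed. Tissue was digested 2 days at room temperature in 1 mL 1:1 concentrated H2SO4/HNO3, diluted 100-fold in water and filtered (0.22 μm). Boron was measured by ICP-OES and ICP-MS as μg/g tissue.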

[4] = read-out: IC50 MDA-MB-231, breast carcinoma, mean ± SD (n ≥ 2)
[5] = read-out: IC50 PC-3, prostate carcinoma, mean ± SD (n ≥ 2)

Row | Compound | IC50 (MDA-MB-231; [4]) [µM] | IC50 (PC-3; [5]) [µM] | IC50 (DOHH2) [nM] | IC50 (H1975) [µM] | IC50 (NUGC-3) [µM] | IC50 (K562; chronic myeloid leukemia) [µM] | IC50 (A-431) [µM] | IC50 (HPAF-II) [µM] | IC50 (SUDHL-4) [µM] | IC50 (HCT116) [µM] | IC50 (MV-4-11) [µM] | IC50 (NCI-H460) [µM] | IC50 (KATO III) [µM] | also measured
1 | 3-(1,2-Dicarba-closo-dodecarboranyl)-7-methoxy-2H-chromene [Compound 1j] | 16 ± 0.16 | 10.9 ± 3.31 | – | – | – | – | – | – | – | – | – | – | – | –
2 | O=c1c(-c2ccc(O)cc2)coc2cc(O)cc(O)c12 [genistein, reference compound] | – | – | – | – | – | – | – | – | – | – | – | – | – | IC50 (MDA-MB-231; Homo sapiens, MDA-MB-231, read-out: IC50 MDA-MB-231): 36.9 ± 2.81 µM; IC50 (PC-3; Homo sapiens, PC-3, read-out: IC50 PC-3): 29.5 ± 8.74 µM
3 | 3-(1,2-Dicarba-closo-dodecarboranyl)-4-oxo-4H-chromen-7-yl Sulfurofluoridate [Compound 1m] | 5.46 ± 0.61 | 4.99 ± 2.76 | 1930 ± 120 | 5.63 ± 0.3 | 2.54 ± 0.37 | 4.52 ± 0.8 | 4.86 ± 0.21 | 2.67 ± 0.55 | 4.29 ± 0.54 | 2.86 ± 0.23 | 5.45 ± 0.26 | 3.19 ± 0.18 | 3.55 ± 0.15 | IC50 (K562; parental cell line): 4.52 ± 0.806 µM; RF (resistance factor) (K562/ADR): 0.67; IC50 (K562/ADR): 3.04 ± 0.0347 µM; expression of cyclin A2, cyclin B1, and cyclin D1 [1]: downregulated; expression of MDR1 (MDR1): significantly inhibited; P-P38 expression [2]: upregulating; expression of P-AKT, P-STAT3, and P-STAT5 [2]: reduced; effect on cell cycle distribution (MDA-MB-231 cells): caused G0/G1 cell cycle arrest; effect on cell cycle distribution (PC-3 cells): caused G0/G1 cell cycle arrest
4 | 3-(1,2-Dicarba-closo-dodecarboranyl)-7-methoxychroman-4-ol [Compound 1h] | 14.6 ± 1.58 | 13.5 ± 1.02 | – | – | – | – | – | – | – | – | – | – | – | –
5 | 3-(1,2-Dicarba-closo-dodecarboranyl)-7-hydroxy-4H-chromen-4-one [Compound 1d] | 5.59 ± 1.82 | 5.24 ± 1.9 | 2780 ± 260 | 5.27 ± 0.63 | 3.36 ± 0.02 | 5.29 ± 0.86 | 4.09 ± 0.46 | 3.56 ± 0.38 | 5.4 ± 0.48 | 3.42 ± 0.22 | 4.25 ± 0.34 | 4.24 ± 0.9 | 4.38 ± 0.04 | brain/blood uptake ratio (boron) [3]: 0.45; boron content in blood ([3]; 2 mg intraperitoneal, mice): 2.28 ± 0.99 µg/g; boron content in brain ([3]; 2 mg intraperitoneal, mice): 1.03 ± 0.43 µg/g; boron content in liver ([3]; 2 mg intraperitoneal, mice): 56.37 ± 4.71 µg/g; boron content in pancreas ([3]; 2 mg intraperitoneal, mice): 40.74 ± 4.67 µg/g; boron content in tumor ([3]; 2 mg intraperitoneal, mice): 2.18 ± 1.18 µg/g; IC50 (K562; parental cell line): 5.29 ± 0.861 µM; RF (resistance factor) (K562/ADR): 0.93; IC50 (K562/ADR): 4.91 ± 0.094 µM; expression of cyclin A2, cyclin B1, and cyclin D1 [1]: downregulated; expression of MDR1 (MDR1): significantly inhibited; P-P38 expression [2]: upregulating; expression of P-AKT, P-STAT3, and P-STAT5 [2]: reduced; effect on cell cycle distribution (MDA-MB-231 cells): caused G0/G1 cell cycle arrest; effect on cell cycle distribution (PC-3 cells): caused G0/G1 cell cycle arrest
6 | 7-(Benzyloxy)-3-(1,2-dicarba-closo-dodecarboranyl)-4H-chromen-4-one [Compound 1c] | 65.3 ± 5.39 | 72.4 ± 1.06 | – | – | – | – | – | – | – | – | – | – | – | –
7 | 3-(1,2-Dicarba-closo-dodecarboranyl)chromane-4,7-diol [Compound 1l] | 17.9 ± 6.09 | 16.6 ± 1.89 | – | – | – | – | – | – | – | – | – | – | – | –
8 | 3-(1,2-Dicarba-closo-dodecarboranyl)-7-methoxychromane [Compound 1k] | 35.3 ± 4.78 | 35.5 ± 0.98 | – | – | – | – | – | – | – | – | – | – | – | –
9 | 3-(1,2-Dicarba-closo-dodecarboranyl)-5,7-dihydroxy-4H-chromen-4-one [Compound 1g] | 5.34 ± 1.03 | 5.14 ± 2.93 | 5230 ± 620 | 5.13 ± 1.08 | 4.79 ± 0.44 | 7 ± 0.27 | 4.84 ± 1.07 | 4.14 ± 0.93 | 6.16 ± 0.34 | 4.21 ± 0.11 | 5.65 ± 0.02 | 5.93 ± 2.15 | 5.02 ± 0.38 | –
10 | 3-(1,2-Dicarba-closo-dodecarboranyl)-5,7-dimethoxy-4H-chromen-4-one [Compound 1e] | 55.8 ± 6.71 | 53.1 ± 0.73 | – | – | – | – | – | – | – | – | – | – | – | –
